# Test results reported in ChEMBL document CHEMBL3588757, “Structure-based design, synthesis and biological testing of piperazine-linked bis-epipodophyllotoxin etoposide analogs” (Bioorg Med Chem, 2015).
# Assays:
# M14 = experiment: Cytotoxicity against human M14 cells assessed as cell growth at 0.05 uM by SRB assay; format: functional; details: read-out: Activity
# NCI-H23 = experiment: Cytotoxicity against human NCI-H23 cells by SRB assay; format: functional
# In short: (§1)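 NCI-60 panel screen; 5-dose testing giving GI50 per cell line, plus a single 10 µM one-dose test. Method details not given beyond the NCI screen.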
# [1] = Cytotoxicity against human NCI-ADR-RES cells assessed as cell growth at 50 uM by SRB assay; format: functional; details: read-out: Activity
# HCT-15 [2] = experiment: Cytotoxicity against human HCT15 cells assessed as cell growth at 5 uM by SRB assay; format: functional; details: read-out: Activity
# In short: (§2)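 Measured in the NCI-60 human tumour cell line panel using five-dose testing. Growth was recorded at each dose for each cell line, and a GI50 was derived for each line.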
# ACHN = experiment: Cytotoxicity against human ACHN cells assessed as cell growth at 5 uM by SRB assay; format: functional; details: read-out: Activity
# SK-MEL-2 [3] = experiment: Cytotoxicity against human SK-MEL-2 cells assessed as cell growth at 0.005 uM by SRB assay; format: functional; details: read-out: Activity
# NCI-H322M = experiment: Cytotoxicity against human NCI-H322M cells assessed as cell growth at 50 uM by SRB assay; format: functional; details: read-out: Activity
# COLO 205 = experiment: Cytotoxicity against human COLO205 cells assessed as cell growth at 0.005 uM by SRB assay; format: functional; details: read-out: Activity
# SF-268 = experiment: Cytotoxicity against human SF268 cells assessed as cell growth at 50 uM by SRB assay; format: functional; details: read-out: Activity
# A549 [4] = experiment: Cytotoxicity against human A549/ATCC cells assessed as cell growth at 0.005 uM by SRB assay; format: functional; details: read-out: Activity
# [5] = Cytotoxicity against etoposide-resistant human K/VP.5 cells assessed as cell growth inhibition after 72 hrs by MTS assay; format: functional, cell-based; details: K/VP.5, 72 h
# In short: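 K/VP.5 cells are a K562-derived subline, 26-fold etoposide-resistant, with decreased topoisomerase IIα mRNA and protein. Cells were grown in suspension in αMEM with 10% fetal calf serum. Drugs were given from DMSO stocks, with final DMSO typically 0.4% or less. Read-out was MTS absorbance after 72 h. Typically nine concentrations were run in duplicate on two days. IC50 came from a four-parameter logistic fit.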
# HOP-92 = experiment: Cytotoxicity against human HOP92 cells assessed as cell growth at 50 uM by SRB assay; format: functional; details: read-out: Activity; in short: as §2
# [6] = Cytotoxicity against human Hs578T cells assessed as cell growth at 0.5 uM by SRB assay; format: functional; details: Hs-578T, read-out: Activity; in short: as §2
# MDA-MB-435 = experiment: Cytotoxicity against human MDA-MB-435 cells assessed as cell growth at 50 uM by SRB assay; format: functional; details: read-out: Activity
# HCT-15 [7] = experiment: Cytotoxicity against human HCT15 cells assessed as cell growth at 0.5 uM by SRB assay; format: functional; details: read-out: Activity; in short: as §2
# HCT-15 [8] = experiment: Cytotoxicity against human HCT15 cells assessed as cell growth at 0.05 uM by SRB assay; format: functional; details: read-out: Activity; in short: as §2
# HCC 2998 = experiment: Cytotoxicity against human HCC2998 cells assessed as cell growth at 0.5 uM by SRB assay; format: functional; details: read-out: Activity; in short: as §2
# HOP-62 [9] = experiment: Cytotoxicity against human HOP62 cells by SRB assay; format: functional; in short: as §2
# SK-MEL-2 [10] = experiment: Cytotoxicity against human SK-MEL-2 cells assessed as cell growth at 50 uM by SRB assay; format: functional; details: read-out: Activity
# OVCAR-8 = experiment: Cytotoxicity against human OVCAR8 cells by SRB assay; format: functional; in short: as §1
# CAKI-1 [11] = experiment: Cytotoxicity against human Caki1 cells assessed as cell growth at 5 uM by SRB assay; format: functional; details: read-out: Activity
# HCT-116 = experiment: Cytotoxicity against human HCT116 cells assessed as cell growth at 5 uM by SRB assay; format: functional; details: read-out: Activity; in short: as §2
# SW-620 = experiment: Cytotoxicity against human SW620 cells assessed as cell growth at 5 uM by SRB assay; format: functional; details: read-out: Activity
# UO-31 [12] = experiment: Cytotoxicity against human UO31 cells assessed as cell growth at 0.5 uM by SRB assay; format: functional; details: read-out: Activity
# UACC-257 = experiment: Cytotoxicity against human UACC257 cells assessed as cell growth at 0.05 uM by SRB assay; format: functional; details: read-out: Activity
# U-251 = experiment: Cytotoxicity against human U251 cells assessed as cell growth at 0.5 uM by SRB assay; format: functional; details: read-out: Activity
# IGROV-1 = experiment: Cytotoxicity against human IGROV1 cells assessed as cell growth at 0.05 uM by SRB assay; format: functional; details: read-out: Activity; in short: as §2
# UACC-62 = experiment: Cytotoxicity against human UACC62 cells assessed as cell growth at 0.005 uM by SRB assay; format: functional; details: read-out: Activity
# MCF7 = experiment: Cytotoxicity against human MCF7 cells assessed as cell growth at 5 uM by SRB assay; format: functional; details: read-out: Activity
# T47D [13] = experiment: Cytotoxicity against human T47D cells assessed as cell growth at 0.5 uM by SRB assay; format: functional; details: read-out: Activity
# UO-31 [14] = experiment: Cytotoxicity against human UO31 cells assessed as cell growth at 5 uM by SRB assay; format: functional; details: read-out: Activity
# CAKI-1 [15] = experiment: Cytotoxicity against human Caki1 cells assessed as cell growth at 0.005 uM by SRB assay; format: functional; details: read-out: Activity
# SK-OV-3 = experiment: Cytotoxicity against human SKOV3 cells by SRB assay; format: functional; in short: as §1
# T47D [16] = experiment: Cytotoxicity against human T47D cells by SRB assay; format: functional; in short: as §1
# A498 = experiment: Cytotoxicity against human A498 cells assessed as cell growth at 0.5 uM by SRB assay; format: functional; details: read-out: Activity
# A549 [17] = experiment: Cytotoxicity against human A549/ATCC cells by SRB assay; format: functional
# CAKI-1 [18] = experiment: Cytotoxicity against human Caki1 cells assessed as cell growth at 0.05 uM by SRB assay; format: functional; details: read-out: Activity
# SR = experiment: Cytotoxicity against human SR cells assessed as cell growth at 0.005 uM by SRB assay; format: functional; details: read-out: Activity
# UO-31 [19] = experiment: Cytotoxicity against human UO31 cells assessed as cell growth at 0.05 uM by SRB assay; format: functional; details: read-out: Activity
# HOP-62 [20] = experiment: Cytotoxicity against human HOP62 cells assessed as cell growth at 5 uM by SRB assay; format: functional; details: read-out: Activity; in short: as §2
# BT-549 = experiment: Cytotoxicity against human BT549 cells assessed as cell growth at 0.005 uM by SRB assay; format: functional; details: read-out: Activity
# [21] = read-out: LC50 (the source's name)
# [22] = read-out: pLC50 (the source's name) (converted)
smiles,measurement,setting,value
COc1cc([C@@H]2c3cc4c(cc3[C@@H](NC(=O)CN3CCN(CCCCCCN5CCN(CC(=O)N[C@@H]6c7cc8c(cc7[C@@H](c7cc(OC)c(O)c(OC)c7)[C@H]7C(=O)OC[C@@H]76)OCO8)CC5)CC3)[C@H]3COC(=O)[C@H]23)OCO4)cc(OC)c1O,growth at 0.05 µM,M14,94%
same,GI50,NCI-H23; read-out: GI50,3.82 µM
same,CC50,NCI-H23; [21],> 50 µM
same,TGI,NCI-H23; read-out: TGI,38.6 µM
same,GI50,NCI-H23; read-out: pGI50 (converted),3.8 µM
same,CC50,NCI-H23; [22],> 50.1 µM
same,TGI,NCI-H23; read-out: pTGI (converted),38.9 µM
same,growth at 50 µM,[1],87%
same,growth at 5 µM,HCT-15 [2],82%
same,growth at 5 µM,ACHN,73%
same,growth at 0.005 µM,SK-MEL-2 [3],102%
same,growth at 50 µM,NCI-H322M,37%
same,growth at 0.005 µM,COLO 205,101%
same,growth at 50 µM,SF-268,10%
same,growth at 0.005 µM,A549 [4],99%
same,IC50,[5],0.88 µM
same,growth at 50 µM,HOP-92,14%
same,growth at 0.5 µM,[6],77%
same,growth at 50 µM,MDA-MB-435,17%
same,growth at 0.5 µM,HCT-15 [7],90%
same,growth at 0.05 µM,HCT-15 [8],93%
same,growth at 0.5 µM,HCC 2998,82%
same,GI50,HOP-62 [9]; read-out: GI50,3.6 µM
same,CC50,HOP-62 [9]; [21],> 50 µM
same,TGI,HOP-62 [9]; read-out: TGI,22.8 µM
same,GI50,HOP-62 [9]; read-out: pGI50 (converted),3.63 µM
same,CC50,HOP-62 [9]; [22],> 50.1 µM
same,TGI,HOP-62 [9]; read-out: pTGI (converted),22.9 µM
same,growth at 50 µM,SK-MEL-2 [10],-15%
same,GI50,OVCAR-8; read-out: GI50,35.7 µM
same,CC50,OVCAR-8; [21],> 50 µM
same,TGI,OVCAR-8; read-out: TGI,> 50 µM
same,GI50,OVCAR-8; read-out: pGI50 (converted),35.5 µM
same,CC50,OVCAR-8; [22],> 50.1 µM
same,TGI,OVCAR-8; read-out: pTGI (converted),> 50.1 µM
same,growth at 5 µM,CAKI-1 [11],80%
same,growth at 5 µM,HCT-116,40%
same,growth at 5 µM,SW-620,37%
same,growth at 0.5 µM,UO-31 [12],92%
same,growth at 0.05 µM,UACC-257,113%
same,growth at 0.5 µM,U-251,76%
same,growth at 0.05 µM,IGROV-1,105%
same,growth at 0.005 µM,UACC-62,97%
same,growth at 5 µM,MCF7,12%
same,growth at 0.5 µM,T47D [13],79%
same,growth at 5 µM,UO-31 [14],89%
same,growth at 0.005 µM,CAKI-1 [15],89%
same,GI50,SK-OV-3; read-out: GI50,3.87 µM
same,CC50,SK-OV-3; [21],> 50 µM
same,TGI,SK-OV-3; read-out: TGI,> 50 µM
same,GI50,SK-OV-3; read-out: pGI50 (converted),3.89 µM
same,CC50,SK-OV-3; [22],> 50.1 µM
same,TGI,SK-OV-3; read-out: pTGI (converted),> 50.1 µM
same,GI50,T47D [16]; read-out: GI50,2.01 µM
same,CC50,T47D [16]; [21],> 50 µM
same,TGI,T47D [16]; read-out: TGI,> 50 µM
same,GI50,T47D [16]; read-out: pGI50 (converted),2 µM
same,CC50,T47D [16]; [22],> 50.1 µM
same,TGI,T47D [16]; read-out: pTGI (converted),> 50.1 µM
same,growth at 0.5 µM,A498,78%
same,GI50,A549 [17]; read-out: GI50,0.919 µM
same,CC50,A549 [17]; [21],> 50 µM
same,TGI,A549 [17]; read-out: TGI,15.2 µM
same,GI50,A549 [17]; read-out: pGI50 (converted),0.912 µM
same,CC50,A549 [17]; [22],> 50.1 µM
same,TGI,A549 [17]; read-out: pTGI (converted),15.1 µM
same,growth at 0.05 µM,CAKI-1 [18],93%
same,growth at 0.005 µM,SR,90%
same,growth at 0.05 µM,UO-31 [19],97%
same,growth at 5 µM,HOP-62 [20],42%
same,growth at 0.005 µM,BT-549,86%
